Results published in ChEMBL document CHEMBL2169776, “Antimicrobial activity of peptidomimetics against multidrug-resistant Escherichia coli: a comparative study of different backbones” (J Med Chem, 2012).
pIC50: −log10 of the molar value. Values after ≈ are worked out from the molar mass of the structure shown.

Tests used:
Escherichia coli [1] = test: Antibacterial activity against Escherichia coli ATCC 25922 after 16 to 20 hrs by broth microdilution assay; format: functional
HeLa = test: Cytotoxicity against human HeLa cells assessed as growth inhibition after 1 hr; format: cell-based
In short: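 HeLa cells seeded at 9000 per well, cultured 24 h; at 80−100% confluency washed with HBSS and exposed 1 h (37 °C, 50 rpm) to 2-fold serial dilutions in EMEM. After washing, MTS/PMS (240/2.4 μg/mL) in HBSS added for 1.5 h; formazan read at 492 nm. 0.2% SDS = 0%, EMEM alone = 100%. Test range 1−128 or 8−1024 μM; IC50 reported.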

[2] = Hemolytic activity against human RBCs after 1 hr by spectrophotometry; format: ADME, cell-based; conditions: erythrocyte
In short: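 Freshly drawn human erythrocytes washed in TBS (pH 7.2, 10 mM Tris, 150 mM NaCl), 1% v/v suspension mixed with 2-fold serial dilutions (1−128 μM) in water; 1 h at 37 °C. After pelleting, supernatant diluted 1:1 with water and hemoglobin read at OD 405 nm. Melittin (400 μg/mL) = 100%, TBS = 0%. Value is the lowest concentration giving ≥10% lysis.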

Escherichia coli [3] = test: Antibacterial activity against multidrug resistant NDM-1 producing Escherichia coli isolate after 16 to 20 hrs by broth microdilution assay; format: functional
Escherichia coli [4] = test: Antibacterial activity against multidrug resistant Amp-C producing Escherichia coli isolate after 16 to 20 hrs by broth microdilution assay; format: functional
Escherichia coli [5] = test: Antibacterial activity against multidrug resistant ESBL producing Escherichia coli isolate after 16 to 20 hrs by broth microdilution assay; format: functional
Staphylococcus aureus = test: Antibacterial activity against methicillin-resistant Staphylococcus aureus isolate after 16 to 20 hrs by broth microdilution assay; format: functional
[6] = Therapeutic index, ratio of HC10 for human erythrocyte cells to MIC for multidrug resistant bacterial strains; conditions: read-out: TI
In short: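 TI = hemolytic activity divided by median of MIC values. Hemolysis: washed fresh human RBCs (1% v/v in TBS, pH 7.2) with 2-fold oligomer dilutions (1–128 μM), 37 °C, 1 h; supernatant OD 405 nm; melittin 400 μg/mL = 100%, TBS = 0%. HA = concentration giving ≥10% lysis. MICs by broth microdilution, 35 °C, 16–20 h.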

Klebsiella pneumoniae [7] = test: Antibacterial activity against multidrug resistant KPC producing Klebsiella pneumoniae isolate after 16 to 20 hrs by broth microdilution assay; format: functional
[8] = Proteolytic stability of compound in presence of Pronase by reverse phase HPLC analysis; format: ADME
In short: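 Oligomer (2 mg/mL solution, 250 μL) incubated with Pronase (1.0 mg/mL solution, 50 μL) in 10 mM Tris pH 7.5 (1.2 mL); enzyme activity first confirmed on Nα-benzoyl arginine. Degradation followed by analytical reverse-phase HPLC (10−60% B) at 6, 12, 18 and 50 h; degradation product identified by HRMS.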

Klebsiella pneumoniae [9] = test: Antibacterial activity against multidrug resistant NDM-1 producing Klebsiella pneumoniae isolate after 16 to 20 hrs by broth microdilution assay; format: functional

| Compound | MIC (Escherichia coli [1]) [µM] | pIC50 (HeLa) | HC10 [2] [µM] | MIC (Escherichia coli [3]) [µM] | MIC (Escherichia coli [4]) [µM] | MIC (Escherichia coli [5]) [µM] | MIC (Staphylococcus aureus) [µM] | selectivity ratio [6] | MIC (Klebsiella pneumoniae [7]) [µM] | Stability [8] | MIC (Klebsiella pneumoniae [9]) [µM] |
| --- | --- | --- | --- | --- | --- | --- | --- | --- | --- | --- | --- |
| CC(=O)N(CCCCN)CCC(=O)N(CCC(=O)N(CCCCN)CCC(=O)N(CCC(=O)N(CCCCN)CCC(=O)N(CCC(=O)N(CCCCN)CCC(=O)N(CCC(=O)N(CCCCN)CCC(=O)N(CCC(=O)N(CCCCN)CCC(=O)N(CCC(=O)N(CCCCN)CCC(=O)N(CCC(=O)N(CCCCN)CCC(=O)N(CCC(N)=O)Cc1ccccc1)Cc1ccccc1)Cc1ccccc1)Cc1ccccc1)Cc1ccccc1)Cc1ccccc1)Cc1ccccc1)Cc1ccccc1 | 16 (≈ 39.8 µg/mL) | 3.77 | > 128 | 4 (≈ 9.95 µg/mL) | 16 (≈ 39.8 µg/mL) | 8 (≈ 19.9 µg/mL) | 256 (≈ 636 µg/mL) | > 10 | 256 (≈ 636 µg/mL) | Stable | 256 (≈ 636 µg/mL) |
| CC(=O)N[C@@H](CCCCN)C(=O)N[C@H](CC(=O)N[C@@H](CCCCN)C(=O)N[C@H](CC(=O)N[C@@H](CCCCN)C(=O)N[C@H](CC(=O)N[C@@H](CCCCN)C(=O)N[C@H](CC(=O)N[C@@H](CCCCN)C(=O)N[C@H](CC(=O)N[C@@H](CCCCN)C(=O)N[C@H](CC(=O)N[C@@H](CCCCN)C(=O)N[C@H](CC(=O)N[C@@H](CCCCN)C(=O)N[C@H](CC(N)=O)Cc1ccccc1)Cc1ccccc1)Cc1ccccc1)Cc1ccccc1)Cc1ccccc1)Cc1ccccc1)Cc1ccccc1)Cc1ccccc1 | 64 (≈ 152 µg/mL) | 4.51 | 64 | 64 (≈ 152 µg/mL) | 32 (≈ 76 µg/mL) | 32 (≈ 76 µg/mL) | 32 (≈ 76 µg/mL) | 1 | 128 (≈ 304 µg/mL) | Stable | 128 (≈ 304 µg/mL) |
